Screening data from PubChem.
The list is not random: actives were taken first. Their share in the collection is about 2.8%.
NPY-Y1 antag: antagonists of human neuropeptide Y receptor Y1. actives 1% (n = 200,000). HEK293-CNG Y1 cells, membrane potential fluorescence; NPY at EC95, then isoproterenol. inhibition, % at 3.6 µM;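 active = inhibition above the campaign mean inhibition of all tested compounds plus 3 SD, cut at about 20% in these data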;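 also: 0% = DMSO wells given NPY plus isoproterenol and 100% = isoproterenol alone without NPY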
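Material: HEK293 cells with Y1 receptor plus CNG channel; times: compound incubation 1 h at room temperature, readout 45 min post-stimulation; signal: fluorescence, membrane potential probe; read-out basis: fluorescence ratio normalized to % inhibition between controls; benchmarks: full-block control isoproterenol-only wells, zero-block control NPY plus isoproterenol wells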
NPY1 pot ag: human NPY-Y1 potentiation or agonism, primary screen | P25929 | NPY-Y1 expressing cells, potentiator/agonist activation | activation, % at 3.6 µM | actives 0.37% (n = 220,000); in the data active = activation above about 33%, passing the limit was not always enough;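 also: cells stimulated with NPY at EC10 then isoproterenol at EC100; 0% = low agonist plus stimulus and 100% = saturating agonist plus stimulus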
NPY Y2 blocker: blocks the human neuropeptide Y Y2 receptor; NPY-Y2 expressing cells, antagonist mode; inhibition, % at 2.7 µM; actives 0.99% (n = 140,000); in the data active = inhibition above about 17%;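 also: 0% = vehicle with agonist challenge and 100% = reference antagonist with challenge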
EP2 mod: modulators of human EP2 prostaglandin E2 receptor | P43116 | EP2-expressing cells, cAMP HTRF FRET, PGE2 co-stimulation | induction, % at 25 µM | actives 0.83% (n = 260,000);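 active = compounds whose cAMP rise, as percent of the full-agonist control response, exceeds 60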;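 also: rat C6 glioma line stably carrying human EP2 under a CMV promoter; the protocol text gives 20 µM as final concentration; 100% = response of wells given 1 µM PGE2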
Target sequence (P43116 whole entry, looked up): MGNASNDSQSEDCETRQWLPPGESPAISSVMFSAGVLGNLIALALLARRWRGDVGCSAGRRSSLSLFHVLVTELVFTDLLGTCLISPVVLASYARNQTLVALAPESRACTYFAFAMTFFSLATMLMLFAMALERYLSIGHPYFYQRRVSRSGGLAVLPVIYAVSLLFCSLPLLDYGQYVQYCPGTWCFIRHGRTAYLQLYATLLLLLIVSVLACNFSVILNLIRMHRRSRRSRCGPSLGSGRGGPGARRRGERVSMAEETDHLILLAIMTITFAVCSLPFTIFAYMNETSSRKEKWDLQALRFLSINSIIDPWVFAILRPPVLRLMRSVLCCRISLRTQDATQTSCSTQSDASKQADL
PGE2 EP2 inh: EP2 receptor (human) inhibition | C6 glioma cells expressing human EP2, cAMP TR-FRET; cells stimulated with saturating PGE2 | inhibition, % at 25 µM | actives 0.52% (n = 260,000);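 active = percent inhibition above 40 after rounding to a whole number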;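 also: rat C6 glioma host cells with rolipram phosphodiesterase inhibitor present; the protocol text gives 20 µM as final concentration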
NPY2 pot ag: human NPY-Y2 potentiation or agonism, primary screen; P49146; cells expressing NPY-Y2, potentiator/agonist read-out; activation, % at 3.6 µM; actives 0.45% (n = 220,000); AID 1359; in the data active = activation above about 27%;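 also: cells stimulated with NPY near EC25 plus isoproterenol at EC100; 0% = vehicle plus submaximal agonist and 100% = vehicle plus saturating agonist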
* hit, by the source's call; nt = no result given.

SMILES	NPY-Y1 antag	NPY1 pot ag	NPY Y2 blocker	EP2 mod	PGE2 EP2 inh	NPY2 pot ag
CCN(Cc1ccccc1)Cc1nc(CCc2ccccc2)no1	4	-13	nt	-8	5	-19
CN(C)Cc1cc(C(C)(C)C)ccc1-c1ccc(C(C)(C)C)cc1CN(C)C	nt	nt	nt	7	50*	nt
O=C(CSc1nc2ccccc2o1)NCCc1ccccc1	nt	nt	nt	-85	10	nt
O=C1/C(=C/c2ccncc2)SC(=S)N1Cc1ccccc1	nt	34	nt	-22	44*	11
Cc1cccc2cc(C#N)c(SCC(=O)Nc3ccc(F)cc3)nc12	nt	nt	nt	10	24	nt
CCOC(=O)Nc1sc(C)c(C)c1C(=O)OCC	4	3	7	30	3	7
CCOC(=O)N1CCN(CC(O)COc2ccccc2C(C)(C)C)CC1 (stereo not drawn)	-12	71*	2	21	9	72*
Brc1cc2c(cc1Cn1c(-c3cncs3)nc3ccccc31)OCO2	7	-5	3	50	7	-7
C=CCn1c(=O)c(C(=O)NCC)c(O)c2ccccc21	nt	nt	nt	70*	-1	nt
C/C(=N\NC(=S)NCc1ccccc1)c1ccccc1F	5	-35	nt	64*	3	-13
Cc1cc(C)nc(NC(=O)CSc2nc3ccccc3s2)n1	2	-23	2	6	7	-1
Cc1cccc(C(=O)Nc2ccc(NC(=O)Cc3ccc(Cl)cc3)cc2)c1	6	-9	2	8	4	-1
CSc1nc(C)cc(Nc2ccc(O)c(CN3CCOCC3)c2)n1	nt	nt	nt	6	44*	nt
CC(C)CNC(=O)c1oc2ccccc2c1COc1ccccc1	15	-29	3	47	3	-6
O=C(NCc1ccccn1)c1cc(-c2ccc(-c3ccccc3)cc2)nc2ccccc12	5	-11	3	6	7	-8
CCC(c1nnnn1C1CCCC1)N(Cc1ccc(C)cc1)Cc1cc2ccc(C)cc2[nH]c1=O (stereo not drawn)	nt	nt	nt	27	6	nt
COC(=O)[C@@H]1C(c2c(OC)cc(OC)cc2OC)=NO[C@H]1C(=O)OC	-10	56*	-1	26	1	42*
CCN(Cc1ccccc1)C(c1ccc(C)cc1)c1nnnn1C(C)(C)C (stereo not drawn)	1	5	7	61*	10	-12
Cc1nc2ccccc2n1CC(O)COC1CC=CCC1 (stereo not drawn)	nt	nt	nt	-3	9	nt
CCOC(=O)c1[nH]c(C)c(/C(O)=C2\C(=O)C(=O)N(CCCN3CCOCC3)C2c2cccs2)c1C (stereo not drawn)	nt	1	nt	14	88*	18
COC(=O)C1=C(Nc2ccc(C)cc2)C=C(C)C(C(=O)OC)C1c1ccc(OC)cc1 (stereo not drawn)	30*	-55	23*	20	7	-20
CCCc1ccc(C(=O)NNc2ccc(F)cc2)cc1	nt	51*	nt	-31	10	46*
CCOC(=O)CSc1nc2c(C)cccc2cc1CC	nt	nt	nt	73*	10	nt
COc1cc(S(=O)(=O)N(Cc2ccco2)Cc2ccccc2F)ccc1-n1cnnn1	nt	nt	nt	-2	9	nt
N#CC1=C(SCc2ccccc2)NC(=O)CC1c1ccccc1 (stereo not drawn)	-1	7	1	1	11	-8
SMILES	NPY-Y1 antag	NPY1 pot ag	NPY Y2 blocker	EP2 mod	PGE2 EP2 inh	NPY2 pot ag
Ic1ccc2c(c1)N(c1ccccc1)c1cc(Nc3ccc4nc5ccc(I)cc5[n+](-c5ccccc5)c4c3)ccc1N2	nt	nt	nt	0	44*	nt
CCCCNC(=O)c1onc(CSc2cccc(F)c2)c1C(=O)O	17	-23	17	21	10	-27
COc1ccccc1C(c1nnnn1C1CCCCC1)N1CCN(C(=O)c2ccco2)CC1 (stereo not drawn)	nt	nt	nt	-40	4	nt
CCn1cc(C(=O)N[C@H](Cn2nnc3ccccc32)C(C)C)c(C)n1	nt	nt	nt	-38	nt	nt
Cc1cccc(C(C(=O)NC(C)(C)C)N(Cc2cccnc2)C(=O)c2csnn2)c1 (stereo not drawn)	nt	nt	nt	-45	9	nt
Cc1nn(CC(=O)NC(C)(C)C)c(=O)c2cc3occc3n12	nt	nt	nt	-11	9	nt
Cc1ccc(-n2ncc3c(SCC(=O)N4CCOCC4)ncnc32)cc1C	nt	nt	nt	-41	8	nt
O=C(Nc1ccccc1)c1ccccc1NS(=O)(=O)c1ccc(Cl)s1	2	47	7	3	18	14
CCOc1ccc(/C=C/[N+](=O)[O-])c2ccccc12	32*	-15	27*	-39	9	-11
CC(C)(C)C(=O)NC1CCN(C(=S)Nc2cccc(Cl)c2)CC1	nt	nt	nt	-41	4	nt
O=C(COc1ccccc1)Nc1ccc(OC(F)(F)C(F)F)c(NC(=O)COc2ccccc2)c1	25*	-56	34*	20	16	-1
COc1ccc(-c2cc(-c3ccc(C)cc3)nc(N)c2C#N)cc1OC	nt	nt	nt	-133	11	nt
N[C@@H](CSC1(c2ccc(Cl)cc2)c2ccccc2-c2ccccc21)C(=O)O	nt	nt	nt	5	44*	nt
OCCNCc1cc(Br)ccc1OCc1ccc(Cl)cc1Cl	43*	-94	28*	-11	15	-47
O=C(COc1ccc(Cl)cc1)NCCSCc1cccc(Cl)c1	11	-31	17*	-30	8	-20
Cc1ccc(O)c(C2=Nc3ccccc3N=C(c3ccco3)C2)c1	6	10	2	63*	17	-11
COc1cc(O)c2c(O)c3c(c4c2c1[C@]1(C4)C(C)=CCCC1(C)C)[C@H](O)[C@@]1(O)CC(=O)C(C(N)=O)=C(O)[C@]1(O)C3=O	nt	nt	nt	28	51*	nt
N=c1c2c(-c3ccccc3)c(-c3ccccc3)n(Cc3ccccc3)c2ncn1CCCn1ccnc1	92*	-40	49*	-6	1	17
O=C(CCSc1nnc(-c2ccco2)o1)Nc1ccccc1Cl	nt	nt	nt	-45	12	nt
CCOC(=O)c1c(NC(=O)COC(=O)Cn2cnc3ccccc32)sc(C)c1C	-3	3	0	-9	22	10
O=C(Nc1ccc(Cl)c(Cl)c1)C1CCN(C(=O)c2cccs2)CC1	nt	nt	nt	-125	13	nt
O=C(O)c1ccccc1CN1CCC[C@@H](C(=O)O)C1	nt	nt	nt	3	48*	nt
COc1ccc(N(C(=O)CCl)C(C(=O)NCCc2ccccc2)c2cccs2)cc1 (stereo not drawn)	0	54*	2	16	7	35*
CC(CCc1ccccc1)NCC(O)COc1ccccc1 (stereo not drawn)	-10	104*	nt	-18	4	100*
CC(C)NC(=O)Cn1nc(-c2cccs2)n(-c2ccncc2)c1=O	nt	nt	nt	1	nt	nt
Cn1c2ccccc2c2cc(/C=C(\NC(=O)c3ccccc3)C(=O)O)ccc21	nt	-5	nt	-10	2	-7
Cc1noc(C)c1COC(=O)COc1cccc2c1OC(C)(C)C2	9	10	-1	65*	10	8
COc1cc(C2/C(=C(/O)c3ccc(Cl)cc3)C(=O)C(=O)N2CC(C)O)ccc1O (stereo not drawn)	nt	nt	nt	-8	8	nt
CNCc1ccccc1Sc1cc(O)ccc1O	9	-6	4	-3	106*	6
